Laboratory results from BindingDB's records for doi:10.1021/jm970020k (Eli Lilly, 1997).

Target: Integrin alpha-IIb/beta-3 (Homo sapiens, UniProt P08514+P05106)
Test: Inhibition of the platelet GPIIb-IIIa receptor measured as ability to attenuate ADP-induced (fibrinogen-mediated) platelet aggregation in human platelet-rich plasma (PRP)
Summary of the method: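 Functional GPIIb-IIIa assay in human platelet-rich plasma. Aggregation was induced with ADP and depends on fibrinogen.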

Sequence of Integrin alpha-IIb/beta-3 (P05106 27-788 limits assumed): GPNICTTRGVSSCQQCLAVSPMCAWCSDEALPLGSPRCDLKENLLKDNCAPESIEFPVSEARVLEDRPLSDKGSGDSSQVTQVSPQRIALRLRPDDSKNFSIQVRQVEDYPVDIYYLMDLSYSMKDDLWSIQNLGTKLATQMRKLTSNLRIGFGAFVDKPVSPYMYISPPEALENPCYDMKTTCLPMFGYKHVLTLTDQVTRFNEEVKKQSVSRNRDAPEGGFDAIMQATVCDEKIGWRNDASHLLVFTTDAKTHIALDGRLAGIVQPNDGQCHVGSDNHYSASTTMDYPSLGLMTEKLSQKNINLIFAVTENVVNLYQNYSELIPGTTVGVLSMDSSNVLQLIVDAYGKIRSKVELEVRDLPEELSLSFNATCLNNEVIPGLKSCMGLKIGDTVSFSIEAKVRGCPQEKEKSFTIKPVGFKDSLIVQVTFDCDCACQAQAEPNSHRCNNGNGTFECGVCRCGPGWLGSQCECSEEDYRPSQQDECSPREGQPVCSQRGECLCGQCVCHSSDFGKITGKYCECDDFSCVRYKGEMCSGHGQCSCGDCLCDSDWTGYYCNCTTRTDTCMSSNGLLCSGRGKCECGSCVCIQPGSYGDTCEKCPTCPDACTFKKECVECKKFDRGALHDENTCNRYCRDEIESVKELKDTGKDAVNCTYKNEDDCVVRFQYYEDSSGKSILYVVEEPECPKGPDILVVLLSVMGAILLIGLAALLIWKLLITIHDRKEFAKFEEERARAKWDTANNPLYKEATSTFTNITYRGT
Sequence of Integrin alpha-IIb/beta-3 (P08514 32-887 limits assumed): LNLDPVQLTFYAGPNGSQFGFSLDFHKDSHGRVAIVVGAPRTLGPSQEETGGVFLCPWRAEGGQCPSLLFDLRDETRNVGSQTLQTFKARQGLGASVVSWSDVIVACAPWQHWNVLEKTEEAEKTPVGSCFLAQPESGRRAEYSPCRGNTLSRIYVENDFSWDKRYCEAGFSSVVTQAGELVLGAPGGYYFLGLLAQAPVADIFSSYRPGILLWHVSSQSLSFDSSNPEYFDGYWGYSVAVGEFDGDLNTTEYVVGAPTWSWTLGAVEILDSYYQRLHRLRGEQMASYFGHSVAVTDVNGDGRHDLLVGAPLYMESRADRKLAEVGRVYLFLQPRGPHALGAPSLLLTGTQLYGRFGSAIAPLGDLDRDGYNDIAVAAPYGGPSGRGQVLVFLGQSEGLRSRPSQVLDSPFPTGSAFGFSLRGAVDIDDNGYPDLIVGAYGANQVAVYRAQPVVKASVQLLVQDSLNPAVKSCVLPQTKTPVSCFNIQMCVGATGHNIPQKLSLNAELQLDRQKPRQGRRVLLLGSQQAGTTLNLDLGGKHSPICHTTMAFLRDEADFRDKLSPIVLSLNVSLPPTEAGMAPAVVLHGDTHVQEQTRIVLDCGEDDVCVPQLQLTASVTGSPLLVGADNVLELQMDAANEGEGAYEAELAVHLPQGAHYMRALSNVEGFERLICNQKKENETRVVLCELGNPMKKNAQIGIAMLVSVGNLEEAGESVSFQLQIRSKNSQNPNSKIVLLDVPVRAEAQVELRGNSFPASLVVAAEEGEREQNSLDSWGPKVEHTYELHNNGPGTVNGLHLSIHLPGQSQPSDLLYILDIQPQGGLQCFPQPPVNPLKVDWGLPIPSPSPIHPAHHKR
Sequence of Integrin alpha-IIb/beta-3 (P08514 891-1039 limits assumed): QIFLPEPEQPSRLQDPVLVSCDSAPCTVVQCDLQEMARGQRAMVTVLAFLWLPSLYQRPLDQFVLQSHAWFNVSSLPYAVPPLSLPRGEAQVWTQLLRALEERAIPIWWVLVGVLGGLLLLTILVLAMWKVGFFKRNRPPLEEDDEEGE

SMILES	IC50
N=C(N)c1ccc2[nH]c(C(=O)NCc3ccc(CCC(=O)O)cc3)cc2c1 [3-(4-{[(5-Carbamimidoyl-1H-indole-2-carbonyl)-amino]-methyl}-phenyl)-propionic acid]	39 µM
CCCCC(CCCCNC(=O)c1cc2cc(C(=N)N)ccc2[nH]1)CC(=O)O (stereo unspecified) [3-Butyl-7-[(5-carbamimidoyl-1H-indole-2-carbonyl)-amino]-heptanoic acid]	25.3 µM
N=C(N)c1ccc2[nH]c(C(=O)NCCC(=O)NCCC(=O)O)cc2c1 [3-{3-[(5-Carbamimidoyl-1H-indole-2-carbonyl)-amino]-propionylamino}-propionic acid]	3.6 µM
CCCCCCC(CCCCNC(=O)c1cc2cc(C(=N)N)ccc2[nH]1)CC(=O)O (stereo unspecified) [3-{4-[(5-Carbamimidoyl-1H-indole-2-carbonyl)-amino]-butyl}-nonanoic acid]	59 µM
N=C(N)c1ccc2[nH]c(C(=O)NCC(=O)NCCCC(=O)O)cc2c1 [4-{2-[(5-Carbamimidoyl-1H-indole-2-carbonyl)-amino]-acetylamino}-butyric acid]	50 µM
N=C(N)c1ccc2[nH]c(C(=O)NCCCCCC(=O)O)cc2c1 [6-[(5-Carbamimidoyl-1H-indole-2-carbonyl)-amino]-hexanoic acid]	> 100 µM
N=C(N)c1ccc2oc(C(=O)NCCCCCC(=O)O)cc2c1 [6-[(5-Carbamimidoyl-benzofuran-2-carbonyl)-amino]-hexanoic acid]	16 µM
N=C(N)c1cccc(NCC(=O)NCCCCCCC(=O)O)c1 [7-[2-(3-Carbamimidoyl-phenylamino)-acetylamino]-heptanoic acid]	> 100 µM
N=C(N)c1ccc(OCC(=O)NCCCCCCC(=O)O)cc1 [7-[2-(4-Carbamimidoyl-phenoxy)-acetylamino]-heptanoic acid]	2.6 µM
N=C(N)c1ccc(NCC(=O)NCCCCCCC(=O)O)cc1 [7-[2-(4-Carbamimidoyl-phenylamino)-acetylamino]-heptanoic acid]	67 µM
Cn1c(C(=O)NCCCCCCC(=O)O)cc2cc(C(=N)N)ccc21 [7-[(5-Carbamimidoyl-1-methyl-1H-indole-2-carbonyl)-amino]-heptanoic acid]	7.5 µM
CCC(CCCCCNC(=O)c1cc2cc(C(=N)N)ccc2[nH]1)C(=O)O (stereo unspecified) [7-[(5-Carbamimidoyl-1H-indole-2-carbonyl)-amino]-2-ethyl-heptanoic acid]	> 100 µM
CC(CCCCCNC(=O)c1cc2cc(C(=N)N)ccc2[nH]1)C(=O)O (stereo unspecified) [7-[(5-Carbamimidoyl-1H-indole-2-carbonyl)-amino]-2-methyl-heptanoic acid]	43.7 µM
CCC(CCCCNC(=O)c1cc2cc(C(=N)N)ccc2[nH]1)CC(=O)O (stereo unspecified) [7-[(5-Carbamimidoyl-1H-indole-2-carbonyl)-amino]-3-ethyl-heptanoic acid]	5.2 µM
CC(CCCCNC(=O)c1cc2cc(C(=N)N)ccc2[nH]1)CC(=O)O (stereo unspecified) [7-[(5-Carbamimidoyl-1H-indole-2-carbonyl)-amino]-3-methyl-heptanoic acid]	2.8 µM
N=C(N)c1ccc2[nH]c(C(=O)NCCCCC(CC(=O)O)c3ccccc3)cc2c1 (stereo unspecified) [7-[(5-Carbamimidoyl-1H-indole-2-carbonyl)-amino]-3-phenyl-heptanoic acid]	4.9 µM
N=C(N)c1ccc2[nH]c(C(=O)NCCCCCCC(=O)O)cc2c1 [7-[(5-Carbamimidoyl-1H-indole-2-carbonyl)-amino]-heptanoic acid]	2.8 µM
CN(CCCCCCC(=O)O)C(=O)c1cc2cc(C(=N)N)ccc2[nH]1 [7-[(5-Carbamimidoyl-1H-indole-2-carbonyl)-methyl-amino]-heptanoic acid]	3 µM
N=C(N)c1ccc2c(c1)CC(C(=O)NCCCCCCC(=O)O)O2 (stereo unspecified) [7-[(5-Carbamimidoyl-2,3-dihydro-benzofuran-2-carbonyl)-amino]-heptanoic acid]	3.4 µM
Cc1c(C(=O)NCCCCCCC(=O)O)[nH]c2ccc(C(=N)N)cc12 [7-[(5-Carbamimidoyl-3-methyl-1H-indole-2-carbonyl)-amino]-heptanoic acid]	4.1 µM
N=C(N)c1ccc2sc(C(=O)NCCCCCCC(=O)O)cc2c1 [7-[(5-Carbamimidoyl-benzo[b]thiophene-2-carbonyl)-amino]-heptanoic acid]	7.3 µM
N=C(N)c1ccc2oc(C(=O)NCCCCCCC(=O)O)cc2c1 [7-[(5-Carbamimidoyl-benzofuran-2-carbonyl)-amino]-heptanoic acid]	0.27 µM
N=C(N)c1ccc2c(C(=O)NCCCCCCC(=O)O)[nH]nc2c1 [7-[(6-Carbamimidoyl-1H-indazole-3-carbonyl)-amino]-heptanoic acid]	0.14 µM
N=C(N)c1ccc2cc(C(=O)NCCCCCCC(=O)O)[nH]c2c1 [7-[(6-Carbamimidoyl-1H-indole-2-carbonyl)-amino]-heptanoic acid]	1.3 µM
N=C(N)c1ccc2c(C(=O)NCCCCCCC(=O)O)c[nH]c2c1 [7-[(6-Carbamimidoyl-1H-indole-3-carbonyl)-amino]-heptanoic acid]	0.65 µM
N=C(N)c1ccc2cc(C(=O)NCCCCCCC(=O)O)oc2c1 [7-[(6-Carbamimidoyl-benzofuran-2-carbonyl)-amino]-heptanoic acid]	7.2 µM
N=C(N)c1ccc2[nH]c(C(=O)NCc3ccc(CC(=O)O)cc3)cc2c1 [(4-{[(5-Carbamimidoyl-1H-indole-2-carbonyl)-amino]-methyl}-phenyl)-acetic acid]	47 µM
N=C(N)c1ccc2[nH]c(C(=O)NCCCC(=O)NCC(=O)O)cc2c1 [{4-[(5-Carbamimidoyl-1H-indole-2-carbonyl)-amino]-butyrylamino}-acetic acid]	32 µM

Target: not listed separately
Test: Inhibition ADP-induced (fibrinogen-mediated) platelet aggregation in human platelet-rich plasma (PRP)

SMILES	IC50
N=C(N)c1ccc2c(c1)cc(C(=O)NCCCCCCC(=O)O)n2Cc1ccccc1 [7-[(1-Benzyl-5-carbamimidoyl-1H-indole-2-carbonyl)-amino]-heptanoic acid]	21 µM
N=C(N)c1ccc2oc(C(=O)NCCCCCCCC(=O)O)cc2c1 [8-[(5-Carbamimidoyl-benzofuran-2-carbonyl)-amino]-octanoic acid]	26.7 µM
C#C[C@H](CC(=O)O)NC(=O)CCC(=O)Nc1ccc(C(=N)N)cc1 [(S)-3-[3-(4-Carbamimidoyl-phenylcarbamoyl)-propionylamino]-pent-4-ynoic acid]	0.035 µM
